Hits are enriched below; roughly 1.9% of the tested compounds scored in any of these assays.
NPY-Y1 PAM-ag – potentiates or activates human NPY-Y1 receptor; 220,000 tested, 0.37% active; P25929; NPY-Y1 expressing cells, potentiator/agonist activation; AID 1304; activation, % at 3.6 µM; in the data active = activation above about 33%, passing the limit was not always enough;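 also: cells stimulated with NPY at EC10 then isoproterenol at EC100; 0% = low agonist plus stimulus and 100% = saturating agonist plus stimulus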
Target sequence (P25929 whole entry, looked up): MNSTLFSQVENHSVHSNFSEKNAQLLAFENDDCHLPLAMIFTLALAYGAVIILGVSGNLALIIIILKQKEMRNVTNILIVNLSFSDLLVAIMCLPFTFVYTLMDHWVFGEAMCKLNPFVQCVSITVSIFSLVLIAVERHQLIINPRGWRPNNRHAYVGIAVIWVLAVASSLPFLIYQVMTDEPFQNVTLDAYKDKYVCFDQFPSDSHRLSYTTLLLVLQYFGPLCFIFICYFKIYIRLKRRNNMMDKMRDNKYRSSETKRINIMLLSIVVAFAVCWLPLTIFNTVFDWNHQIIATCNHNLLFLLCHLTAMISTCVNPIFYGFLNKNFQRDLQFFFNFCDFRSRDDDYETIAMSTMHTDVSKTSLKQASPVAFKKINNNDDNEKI
NPY Y1 blocker – NPY-Y1 (human) receptor antagonism; HEK293-CNG Y1 cells, membrane potential fluorescence; NPY at EC95, then isoproterenol; inhibition, % at 3.6 µM; 200,000 tested, 1% active; AID 1040;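 active = inhibition above the campaign mean inhibition of all tested compounds plus 3 SD, cut at about 20% in these data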;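 also: 0% = DMSO wells given NPY plus isoproterenol and 100% = isoproterenol alone without NPY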
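System: HEK293 cells with Y1 receptor plus CNG channel / Probe or stimulus: NPY 25 nM then isoproterenol 1 µM plus Ro 20-1724 25 µM / Compound: one concentration, 3.6 µM, in 0.4% DMSO / Schedule: compound incubation 1 h at room temperature, readout 45 min post-stimulation / Measured by: membrane potential fluorescence / Read-out: % inhibition of NPY effect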
NPY2 pot ag – human NPY-Y2 potentiation or agonism, primary screen. cells expressing NPY-Y2, potentiator/agonist read-out. activation, % at 3.6 µM. 220,000 tested, 0.45% active. AID 1359; in the data active = activation above about 27%;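 also: cells stimulated with NPY near EC25 plus isoproterenol at EC100; 0% = vehicle plus submaximal agonist and 100% = vehicle plus saturating agonist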
NPY Y2 blocker – blocks the human neuropeptide Y Y2 receptor. NPY-Y2 expressing cells, antagonist mode. inhibition, % at 2.7 µM. 140,000 tested, 0.99% active; in the data active = inhibition above about 17%;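 also: 0% = vehicle with agonist challenge and 100% = reference antagonist with challenge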
NPY-Y1 confirm – confirmation of human NPY-Y1 receptor potentiators or agonists; 280 tested, 20% active; activation, % at 3.6 µM; cell-based NPY-Y1 potentiator/agonist assay; shares compounds with NPY-Y1 PAM-ag; in the data active = activation above about 45%;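 also: cells challenged with NPY at its EC10 plus isoproterenol stimulus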
NPY-Y2 counter – potentiates or activates NPY-Y2, counter-screen for NPY-Y1 hits. shares compounds with NPY-Y1 PAM-ag. AID 1649. activation, % at 3.6 µM. HEK293-CNG cells, membrane-potential fluorescence (FLIPR), 1536-well. 280 tested, 20% active; in the data active = activation above about 33%
NPY-Y1 agonist – activates human NPY-Y1, counter-screen for NPY-Y1 potentiators; shares compounds with NPY-Y1 PAM-ag; HEK293 Y1-CNGC, membrane potential fluorescence, agonist mode; activation, % at 3.6 µM; 280 tested, 50% active; AID 1697;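 active = percent activation above the mean of DMSO-only control wells plus 3 SD of those wells, cut at about 18% in these data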;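 also: cells challenged with isoproterenol plus Ro 20-1724 with no NPY in test wells; Y1 agonism lowers isoproterenol-driven cAMP and reduces probe fluorescence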
NPY-Y2 ag – human NPY-Y2 agonism as NPY-Y1 counter-screen; HEK293 Y2-CNGC, membrane potential fluorescence, agonist mode; activation, % at 3.6 µM; shares compounds with NPY-Y1 PAM-ag; 280 tested, 67% active; AID 1698;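 active = activation above the solvent-only control wells' mean plus 3 SD, cut at about 11% in these data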;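 also: 0% = DMSO with isoproterenol and 100% = 40 nM NPY maximal response; agonism lowers cAMP so well fluorescence drops in active wells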
CNGC inh 2 – blocks cyclic nucleotide gated channel in NPY-Y1 counter-screen | shares compounds with NPY-Y1 PAM-ag | HEK293-CNG parental, isoproterenol cAMP, membrane potential fluorescence | inhibition, % at 3.6 µM | 280 tested, 42% active;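 active = inhibition above the mean of stimulated solvent-only control wells plus 3 SD, cut at about 22% in these data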;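 also: 0% = isoproterenol-stimulated DMSO wells and 100% = unstimulated DMSO wells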
The depositor's hits bear a star; nt = no result shown.

SMILES	NPY-Y1 PAM-ag	NPY Y1 blocker	NPY2 pot ag	NPY Y2 blocker	NPY-Y1 confirm	NPY-Y2 counter	NPY-Y1 agonist	NPY-Y2 ag	CNGC inh 2
Cc1ccc(Cn2ncc3c(N4CCOCC4)ncnc32)cc1	8	2	-11	1	nt	nt	nt	nt	nt
Cc1ccc(C)c(N(C(=O)c2nsc(Cl)c2Cl)C(C(=O)NC2CCCC2)c2ccc(O)cc2)c1 (stereo not given)	-16	3	1	2	nt	nt	nt	nt	nt
OC(COc1cccc2ccccc12)CN1CCN(c2ccccc2)CC1 (stereo not given)	54*	nt	-10	nt	2	6	29*	17*	-22
O=C(CCc1n[nH]c(=O)[nH]c1=O)Nc1cccc([N+](=O)[O-])c1	-5	1	3	nt	nt	nt	nt	nt	nt
COc1ccc2c(c1)c(=O)c(C(=O)c1ccccc1)cn2Cc1ccc(C)cc1	-48	12	-17	10	nt	nt	nt	nt	nt
CCOC(=O)C1CCN(C2=C(NS(=O)(=O)c3ccc(Cl)cc3)C(=O)c3ccccc3C2=O)CC1	55*	nt	35	nt	72*	57*	70*	65*	57*
CC1CCN(C2=C(NS(=O)(=O)c3ccc(Cl)cc3)C(=O)c3ccccc3C2=O)CC1	44*	-17	19	-11	99*	80*	65*	57*	77*
O=C(COC(=O)CCC(=O)c1ccc(Cl)cc1)NCCc1ccccc1	1	10	-19	nt	nt	nt	nt	nt	nt
CCOCCOC(=O)COc1ccc(N2C(=O)c3ccccc3C2=O)cc1	44*	-3	11	2	83*	55*	63*	44*	80*
O=C(CSCc1ccc(Cl)cc1)N/N=C/c1ccccc1	2	2	-17	8	nt	nt	nt	nt	nt
Cc1cccc(Nc2nc(N)c([N+](=O)[O-])c(NCc3ccccc3)n2)c1	50*	nt	34	nt	48*	32	33*	31*	45*
Cc1onc(-c2c(Cl)cccc2Cl)c1C(=O)n1nnc2ccccc21	45*	6	-13	2	5	-3	-4	-5	3
COc1ccc([N+](=O)[O-])cc1NC(=O)c1cn(-c2ccc(C)c(C)c2)c(=O)c2ccccc12	-27	-2	14	-2	nt	nt	nt	nt	nt
COC(=O)c1ccccc1NC(=O)c1cccc(NC(=O)C(C)C)c1	-23	0	-5	nt	nt	nt	nt	nt	nt
CC(C)(C)c1ccc(Oc2ccc(N)cn2)cc1	49*	nt	39	nt	41	40*	20*	40*	34*
CCCn1nc([N+](=O)[O-])c(C(C#N)c2nc3ccccc3s2)c(Cl)c1=O (stereo not given)	59*	-7	27	4	20	21	17	32*	17
Cc1cc(C)c(C#N)c(N2CCN(Cc3ccccc3)CC2)n1	78*	2	0	0	-13	-8	-16	5	-2
Cc1cc(C(=O)Cn2nc(C(=O)O)c3ccccc3c2=O)c(C)n1-c1cccc(C(F)(F)F)c1	-19	nt	-20	nt	nt	nt	nt	nt	nt
Cc1ccc(C(=O)c2c(C)oc3c2C(=O)C(=O)c2ccccc2-3)cc1	-9	20	-3	5	nt	nt	nt	nt	nt
Cc1ccc(NC(=O)CSc2nc3ccccc3c(=O)n2CCCC(=O)N2CCCC2)cc1	16	-6	9	1	nt	nt	nt	nt	nt
Cc1cccc(OCC(O)CN2CC3(C)CC2CC(C)(C)C3)c1 (stereo not given)	4	5	10	4	nt	nt	nt	nt	nt
CCC(CC)C(=O)Nc1c2c(nn1-c1ccc(OC)cc1)CS(=O)C2 (stereo not given)	41*	3	2	2	-2	-2	-4	2	2
O=C(Cn1c(=O)sc2ccccc21)OC(CCl)CCl	44*	-9	24	0	78*	49*	62*	49*	75*
O=C(O)/C=C/c1ccc(S(=O)(=O)NCc2ccco2)cc1	64*	2	-10	nt	4	-3	-10	-8	-2
O=C(Nc1ccc([N+](=O)[O-])cc1)C(=O)Nc1cccc(C(=O)O)c1	52*	nt	35	nt	36	19	24*	8	35*
SMILES	NPY-Y1 PAM-ag	NPY Y1 blocker	NPY2 pot ag	NPY Y2 blocker	NPY-Y1 confirm	NPY-Y2 counter	NPY-Y1 agonist	NPY-Y2 ag	CNGC inh 2
COc1ccc(S(N)(=O)=O)cc1C(=O)NCCCN1CCN(c2ccc(C)cc2)CC1	25	-4	-20	0	nt	nt	nt	nt	nt
Cc1ccc2cc3c(NC(=O)C(C)C)nn(C)c3nc2c1	37*	2	10	-1	-3	-4	-2	6	1
Cc1oc2ccc(O)c(CN(C)C)c2c1C(=O)c1ccccc1	47*	2	14	nt	14	21	16	11*	-10
O=C(Cc1ccc(Cl)cc1)Nc1ncc([N+](=O)[O-])s1	36*	-3	11	nt	8	14	14	11*	6
CS/C(Nc1cc(Cl)ccc1Cl)=C(/C#N)C(=O)c1ccco1	51*	nt	6	nt	17	7	12	16*	7
CCC(=O)NC(=S)Nc1ccc(-c2nc3ccc(C)cc3s2)cc1	20	-6	6	2	nt	nt	nt	nt	nt
OCCN1CCN(c2nc(NCc3ccco3)c3ccccc3n2)CC1	-40	12	-19	7	nt	nt	nt	nt	nt
CC(C)(C)CC(=O)Nc1nn[nH]n1	-4	7	-1	3	nt	nt	nt	nt	nt
CCn1c(SCC(=O)OC(C)C)nnc1-c1ccccc1OC	9	5	9	nt	nt	nt	nt	nt	nt
CCOC(=O)/C=C1\SCC(=O)N1CC(=O)Nc1cccc(F)c1	-2	-2	19	nt	nt	nt	nt	nt	nt
O=C1c2cccc3cccc(c23)C(=O)N1CCN1CCN(CC(O)COCc2ccc(Cl)cc2)CC1 (stereo not given)	37*	3	29	3	41	46*	31*	57*	47*
N#Cc1c(NCCCO)nc(-c2ccccc2)c2c1CCCC2	23	-6	21	0	nt	nt	nt	nt	nt
Cc1[nH]n(-c2ccc([N+](=O)[O-])cc2)c(=O)c1C=NCCN1CCN(C(=O)c2cccc(F)c2)CC1	47*	-3	6	2	15	5	11	2	7
Cc1ccc(OCCN2C(=O)CSC2=O)cc1	-19	0	0	4	nt	nt	nt	nt	nt
c1ccc(CN2C3=NCCN3c3ccccc32)cc1	-19	3	-2	3	nt	nt	nt	nt	nt
NS(=O)(=O)c1ccc(CNC(=O)c2csc3c2CCCC3)cc1	-22	6	-10	nt	nt	nt	nt	nt	nt
Cc1cccc(N2C(=S)NC3c4cc(Cl)ccc4OC2(C)C3C(=O)N(C)C)c1 (stereo not given)	42*	-4	14	nt	59*	32	44*	33*	47*
